Results: the RNAGym collection of RNA variant scans (doi:10.1126/science.aae0568)
Variants at the floor of the assay were thinned out.

B1: tRNA (parent)
chain: GUUCCGUUGGCGUAAUGGUAACGCGUCUCCCUCCUAAGGAGAAGACUGCGGGUUCGAGUCCCGUACGGAACG

Variants of: B1
Experiment: yeast fitness relative to wild type (ratio to wild type); higher = fitter; tRNA-Arg(CCU), competitive growth, 37 C, YPD
Outline: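 Gene amplicons from the start population and from each of six end populations were read by 100-nucleotide paired-end sequencing. Those end populations came from pooled Saccharomyces cerevisiae strains carrying tRNA-Arg(CCU) gene variants at the native locus, competed in YPD at 37°C for 24 hours. Fitness relative to wild type was worked out from changes in genotype frequencies. Genotypes needed ≥ 100 starting reads, and estimates < 0.5 were set to 0.5.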

G6A U19G C33U C34U and G6A U26A C30G U59C cannot be ordered by yeast fitness: ≤ 0.5 for the first, ≤ 0.5 for the second.

Going from G6C A65C to G6C G56A, the yeast fitness rises from 0.872 to 1.03.

Going from G6C A57C A65U to G6C C46G A70C, the yeast fitness rises from ≤ 0.5 to 0.511.

Compared with G6C, G6A U13A A14G A42U G48C G67C is lower in yeast fitness: 1 for the first, ≤ 0.5 for the second.

Going from G6C G58C to G6A G17A U19G A69U, the yeast fitness falls from 1.01 to 0.595.

Compared with G6C C30G, G6C C27U A57C A70U is lower in yeast fitness: 0.592 for the first, 0.537 for the second.

Compared with G6A G41A C60G A65G, G6C G18C A21G A40U C49U is lower in yeast fitness: 0.618 for the first, ≤ 0.5 for the second.

G6A U26A C61A and G6A U7A C60G cannot be ordered by yeast fitness: ≤ 0.5 for the first, ≤ 0.5 for the second.

Going from G6A U16A A36C A37G G56C to G6A G44A, the yeast fitness rises from ≤ 0.5 to 0.737.

First: G6C G68C
Second: G6C G25A A70C
The yeast fitness of the first is higher: 0.874 for the first, 0.631 for the second.

G6C A42C C49U and G6C C30A A45G C55G A57U C62G cannot be ordered by yeast fitness: ≤ 0.5 for the first, ≤ 0.5 for the second.

G6A U8A G44C A57U and G6A U16A C61G G67U cannot be ordered by yeast fitness: ≤ 0.5 for the first, ≤ 0.5 for the second.

G6A U7G G25C U53A A69C and G6C G12A C33U A65G A70G cannot be ordered by yeast fitness: ≤ 0.5 for the first, ≤ 0.5 for the second.

First: G6A U8C A69C
Second: G6C G10A A36U G63A
The yeast fitness of the first is higher: 0.678 for the first, ≤ 0.5 for the second.

G6A U28G C60G and G6A U13G C27U C61G C66U cannot be ordered by yeast fitness: ≤ 0.5 for the first, ≤ 0.5 for the second.

Going from G6C G50A A69U to G6C C11A G23U G48C, the yeast fitness falls from 0.682 to ≤ 0.5.

G6A G51C A57G C61U A65C and G6C A15C G52C cannot be ordered by yeast fitness: ≤ 0.5 for the first, ≤ 0.5 for the second.

G6A G39C U54C and G6C C31A A36C G44A A57U C66A cannot be ordered by yeast fitness: ≤ 0.5 for the first, ≤ 0.5 for the second.

G6C C11U C27G G41C and G6A G23C A37U A57G A65C A70U cannot be ordered by yeast fitness: ≤ 0.5 for the first, ≤ 0.5 for the second.

Compared with G6C A37U A57C A69U A70C, G6A G12A is higher in yeast fitness: ≤ 0.5 for the first, 0.764 for the second.

Compared with G6A G48A, G6C G17A A36U C46A C49U C66A is lower in yeast fitness: 0.886 for the first, ≤ 0.5 for the second.

First: G6C A43C G50A
Second: G6A U26C C62G
The yeast fitness of the first is lower: ≤ 0.5 for the first, 0.515 for the second.

Going from G6A U47A C61U to G6A G38A C61A, the yeast fitness falls from 0.57 to ≤ 0.5.

G6C C22G C27G A45U A57G A70G and G6A G17C G18C A45G G58C C66U cannot be ordered by yeast fitness: ≤ 0.5 for the first, ≤ 0.5 for the second.

G6C G52A C55G and G6C C60U C62A cannot be ordered by yeast fitness: ≤ 0.5 for the first, ≤ 0.5 for the second.

First: G6A G12A U16C
Second: G6C C55U U59G A70U
The yeast fitness of the first is higher: 0.537 for the first, ≤ 0.5 for the second.

First: G6A G23C G41C C49U
Second: G6A G67U
The yeast fitness of the first is lower: ≤ 0.5 for the first, 0.814 for the second.

First: G6A G67C
Second: G6C A65G C66U
The yeast fitness of the first is higher: 0.963 for the first, 0.84 for the second.

Going from G6C A37C to G6A G41C, the yeast fitness rises from 0.693 to 0.863.

G6C C27G U28C C62G and G6A U26G C30U G52A cannot be ordered by yeast fitness: ≤ 0.5 for the first, ≤ 0.5 for the second.

G6C U7A G39C C55U A70G and G6A U54G A65U cannot be ordered by yeast fitness: ≤ 0.5 for the first, ≤ 0.5 for the second.

G6C G23A C49U and G6A G50A C66A cannot be ordered by yeast fitness: ≤ 0.5 for the first, ≤ 0.5 for the second.

Compared with G6C A43U, G6C A43C is lower in yeast fitness: 0.831 for the first, 0.739 for the second.

G6C A37G A40U A45C C60G and G6C A42U C61A U64A A69U cannot be ordered by yeast fitness: ≤ 0.5 for the first, ≤ 0.5 for the second.

First: G6C G50C A69U
Second: G6A G12A A21G C46A
The yeast fitness of the first is lower: 0.554 for the first, 0.636 for the second.

G6C C46U A57C and G6C A21G C24G C31A G44A cannot be ordered by yeast fitness: ≤ 0.5 for the first, ≤ 0.5 for the second.

Compared with G6C G25A A65G, G6C U7C is higher in yeast fitness: 0.595 for the first, 0.757 for the second.

G6C A37C G51A U53C C62A A70C and G6C G41A A43G C60U A70C cannot be ordered by yeast fitness: ≤ 0.5 for the first, ≤ 0.5 for the second.

Going from G6C G51A to G6A G18A G41C, the yeast fitness falls from 0.791 to ≤ 0.5.

G6A U13G C22A U26A C29G C34G G50C and G6A U8G U13A C30U G39C C55G cannot be ordered by yeast fitness: ≤ 0.5 for the first, ≤ 0.5 for the second.

Going from G6C A70U to G6C C34U G52C, the yeast fitness falls from 0.823 to 0.565.

Going from G6C A21G A57C to G6C C11A C66G, the yeast fitness rises from ≤ 0.5 to 0.592.

Going from G6C A37G A70C to G6A U19G G52A, the yeast fitness rises from ≤ 0.5 to 0.606.

G6C C11G G44C and G6A G38A U47A C60G cannot be ordered by yeast fitness: ≤ 0.5 for the first, ≤ 0.5 for the second.

First: G6A U19A G23A
Second: G6C C11U G56C A69C
The yeast fitness of the first is higher: 0.603 for the first, ≤ 0.5 for the second.

Going from G6A G12A A70U to G6A G10A C30U C60G, the yeast fitness falls from 0.656 to ≤ 0.5.

First: G6A U47G
Second: G6C G17A C30U A42C A65G C66G G68A
The yeast fitness of the first is higher: 0.594 for the first, ≤ 0.5 for the second.

Compared with G6A U35A C62A C66G, G6C C11A U32A A42G C55U is lower in yeast fitness: 0.694 for the first, 0.605 for the second.

G6C A42C C49U C62U and G6A U19A G44A cannot be ordered by yeast fitness: ≤ 0.5 for the first, ≤ 0.5 for the second.

G6A U54C A57U G58A A65U and G6C G23C C24A C66U cannot be ordered by yeast fitness: ≤ 0.5 for the first, ≤ 0.5 for the second.

Compared with G6C G10C C30U U35A, G6C G39C is higher in yeast fitness: ≤ 0.5 for the first, 0.7 for the second.

First: G6A G17C U19C C29A A70G
Second: G6C C11G C27U A42G C66U
The yeast fitness of the first is lower: ≤ 0.5 for the first, 0.552 for the second.

Going from G6A U28C A45G to G6C A20G C61A, the yeast fitness falls from 0.781 to ≤ 0.5.

Compared with G6C C11A U32A A42G C55U C61U, G6C G25A C27G is higher in yeast fitness: ≤ 0.5 for the first, 0.591 for the second.

Compared with G6C C24U A65C, G6C C55A is higher in yeast fitness: ≤ 0.5 for the first, 0.717 for the second.

Going from G6C C55G to G6C A14U A70C, the yeast fitness falls from 0.695 to 0.591.

Compared with G6C C27A C30G G41C C61G C62U A69U, G6A G12A C34U G41A is higher in yeast fitness: ≤ 0.5 for the first, 0.556 for the second.

G6A U13A A14G G41C and G6A U32A A37U A43C G48C cannot be ordered by yeast fitness: ≤ 0.5 for the first, ≤ 0.5 for the second.

First: G6C C29G C30U G51C C66A
Second: G6C G38C A43C G51C G56C
The yeast fitness of the first is higher: 0.686 for the first, 0.526 for the second.

Going from G6A G17A A69U to G6C G25A A43U G67C, the yeast fitness falls from 0.551 to ≤ 0.5.

First: G6C C31U A43G A69U
Second: G6A G68C A69G
The yeast fitness of the first is lower: ≤ 0.5 for the first, 0.568 for the second.

First: G6C G12A U54C
Second: G6C A21G C30G A37U
The yeast fitness of the first is higher: 0.594 for the first, 0.566 for the second.

Going from G6C A14G C49G G50A to G6C C24U C46G, the yeast fitness rises from ≤ 0.5 to 0.586.

Compared with G6A U54C C60G, G6C A14G A20C is higher in yeast fitness: ≤ 0.5 for the first, 0.501 for the second.

G6C C29A C55A A65G and G6C G12C A15U A21C C49U G51C U53C cannot be ordered by yeast fitness: ≤ 0.5 for the first, ≤ 0.5 for the second.

Going from G6C C11A A45C C60U to G6C U7C G9C C66U, the yeast fitness rises from ≤ 0.5 to 0.546.

First: G6C G10A A36U G51C A69C
Second: G6A G23C C29G A43U G50A A65C
The yeast fitness of the first is higher: 0.624 for the first, ≤ 0.5 for the second.

Going from G6C A14C U54C to G6C G51C G68C, the yeast fitness rises from ≤ 0.5 to 0.562.

G6A G18A G23C U26A C30U U35A A43G and G6C G18A G58A cannot be ordered by yeast fitness: ≤ 0.5 for the first, ≤ 0.5 for the second.

First: G6A U28A C30A
Second: G6A U26A
The yeast fitness of the first is lower: ≤ 0.5 for the first, 0.95 for the second.

Compared with G6A G39C, G6A G39C U64C is lower in yeast fitness: 0.821 for the first, 0.605 for the second.

Compared with G6C C24A C31U G38C, G6C A42C is higher in yeast fitness: ≤ 0.5 for the first, 0.808 for the second.

Compared with G6C A15C C46A, G6C G39C A45U C61U is lower in yeast fitness: 0.504 for the first, ≤ 0.5 for the second.

Compared with G6A G48C C49U, G6A G68A is higher in yeast fitness: 0.652 for the first, 0.896 for the second.

Going from G6A G68U to G6C C31U U35A C46G G48A C49U U64C, the yeast fitness falls from 0.934 to ≤ 0.5.

G6C G52C A57U and G6C C22A G41A G44C cannot be ordered by yeast fitness: ≤ 0.5 for the first, ≤ 0.5 for the second.

G6C G25C A37U G39C C62G and G6C G10C C11U C55U C61G C62G cannot be ordered by yeast fitness: ≤ 0.5 for the first, ≤ 0.5 for the second.

First: G6C C11U A21C G52A C61A G67C
Second: G6C C24G C34U U53C C55G C62A
The yeast fitness of the first is lower: ≤ 0.5 for the first, 0.557 for the second.

First: G6A U64A
Second: G6A G52A G68C
The yeast fitness of the first is higher: 0.71 for the first, 0.609 for the second.

Compared with G6C C34G A69C, G6A G10C C30A U32C A69U is higher in yeast fitness: ≤ 0.5 for the first, 0.586 for the second.

G6A U19C C30G A69C and G6A U8C G10C cannot be ordered by yeast fitness: ≤ 0.5 for the first, ≤ 0.5 for the second.

First: G6A G10C A20G C22U G38C U53C C61G
Second: G6C C24G C27G C29A C34U
The yeast fitness of the first is lower: ≤ 0.5 for the first, 0.684 for the second.

Compared with G6A G56C, G6A G56A is higher in yeast fitness: 0.672 for the first, 0.852 for the second.

For G6A U16C C27G C33A G38C A42G, the yeast fitness was ≤ 0.5.
